Experimental data: ChEMBL document CHEMBL3808369, “Identification of Cyproheptadine as an Inhibitor of SET Domain Containing Lysine Methyltransferase 7/9 (Set7/9) That Regulates Estrogen-Dependent Transcription” (J Med Chem, 2016)
Activity calls are given as the source filed them. No cut-off for these calls is given here.

Key:
[1] = molecular target: T1, Histone-lysine N-methyltransferase SETD7 (Homo sapiens) (UniProt Q8WTS6); experiment: Competitive inhibition of recombinant Set7/9 (unknown origin) expressed in Escherichia coli BL21 (DE3) using varying Ac-KRSK-MCA peptide as substrate in presence of SAM preincubated for 1 hr followed by substrate addition measured after 15 mins by Lineweaver-Burk plot analysis
T1 sequence (whole entry): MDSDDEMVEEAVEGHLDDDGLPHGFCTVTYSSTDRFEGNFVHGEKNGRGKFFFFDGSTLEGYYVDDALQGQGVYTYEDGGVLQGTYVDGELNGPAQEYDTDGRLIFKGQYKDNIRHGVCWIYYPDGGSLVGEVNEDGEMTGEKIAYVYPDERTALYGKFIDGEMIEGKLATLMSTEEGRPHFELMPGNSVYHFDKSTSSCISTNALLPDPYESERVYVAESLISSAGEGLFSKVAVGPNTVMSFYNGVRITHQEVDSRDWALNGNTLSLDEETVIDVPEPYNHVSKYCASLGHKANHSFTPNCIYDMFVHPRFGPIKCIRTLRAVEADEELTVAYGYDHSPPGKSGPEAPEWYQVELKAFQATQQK
Procedure, shortened: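 His6-tagged Set7/9 purified by Ni2+ affinity from E. coli BL21(DE3) after induction with 0.1 mM IPTG at 18 °C for 24 h. Kinetics were run in a fluorogenic HMT assay using Ac-KRSK-MCA peptide, with either SAM or peptide concentration varied. Initial velocities were analysed by Lineweaver–Burk plot, four independent assays.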

[2] = molecular target: T2, Histone-lysine N-methyltransferase EHMT2 (Homo sapiens) (UniProt Q96KQ7); experiment: Inhibition of G9a (unknown origin) by ELISA
T2 sequence (whole entry): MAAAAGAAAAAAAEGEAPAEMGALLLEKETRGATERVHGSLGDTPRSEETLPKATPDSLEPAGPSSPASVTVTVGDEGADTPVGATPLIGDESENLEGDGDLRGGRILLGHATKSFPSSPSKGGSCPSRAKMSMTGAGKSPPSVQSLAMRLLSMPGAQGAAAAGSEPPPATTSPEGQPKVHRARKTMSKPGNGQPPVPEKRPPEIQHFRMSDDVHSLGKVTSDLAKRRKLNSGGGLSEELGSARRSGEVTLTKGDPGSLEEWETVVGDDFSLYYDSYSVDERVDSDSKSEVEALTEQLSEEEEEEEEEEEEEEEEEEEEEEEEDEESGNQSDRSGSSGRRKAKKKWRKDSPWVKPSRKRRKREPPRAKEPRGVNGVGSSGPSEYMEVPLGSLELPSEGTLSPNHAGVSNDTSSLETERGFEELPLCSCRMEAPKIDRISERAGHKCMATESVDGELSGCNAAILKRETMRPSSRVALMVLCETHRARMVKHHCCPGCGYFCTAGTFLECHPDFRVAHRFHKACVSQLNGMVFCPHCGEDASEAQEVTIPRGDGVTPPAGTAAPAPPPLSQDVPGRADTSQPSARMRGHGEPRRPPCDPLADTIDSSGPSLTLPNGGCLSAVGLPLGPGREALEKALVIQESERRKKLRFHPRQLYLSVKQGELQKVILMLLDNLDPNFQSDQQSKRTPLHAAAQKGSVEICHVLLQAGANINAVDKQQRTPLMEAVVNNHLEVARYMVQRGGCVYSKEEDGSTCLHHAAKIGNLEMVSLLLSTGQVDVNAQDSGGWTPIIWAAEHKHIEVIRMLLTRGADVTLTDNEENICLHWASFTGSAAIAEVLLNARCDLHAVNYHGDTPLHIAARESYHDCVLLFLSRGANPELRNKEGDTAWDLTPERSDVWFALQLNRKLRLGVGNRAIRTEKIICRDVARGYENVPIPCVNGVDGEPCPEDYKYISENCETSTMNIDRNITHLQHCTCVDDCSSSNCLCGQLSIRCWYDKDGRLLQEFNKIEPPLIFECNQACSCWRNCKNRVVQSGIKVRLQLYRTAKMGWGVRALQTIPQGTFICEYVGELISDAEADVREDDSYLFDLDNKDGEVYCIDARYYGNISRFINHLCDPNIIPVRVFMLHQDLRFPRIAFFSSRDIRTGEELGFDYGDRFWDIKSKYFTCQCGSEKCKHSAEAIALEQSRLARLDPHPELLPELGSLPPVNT

[3] = molecular target: T2, Histone-lysine N-methyltransferase EHMT2 (Homo sapiens); experiment: Inhibition of G9a (unknown origin) by AlphaELISA
[4] = test system: MCF7; experiment: Antitumor activity against Fucci introduced human MCF7 cells xenografted in Balb/c-nu/nu mouse at 20 mg/kg, ip qd administered as single dose; assay type: functional, organism-based
Procedure, shortened: (§1)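 Female Balb/C-nu/nu mice, 7 weeks old, carried mammary Fucci-MCF7 xenografts (about 2 × 10^7 cells) grown to about 100 mm3. A single ip dose of 20 mg/kg in saline with 10% ethanol was given on day 1; a vehicle group ran alongside. Caliper tumor volume (a2b)/2 and body weight were recorded every 3 or 4 days to day 15. Tumor volume relative to day 1; six mice, mean ± SE.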

[5] = molecular target: T1, Histone-lysine N-methyltransferase SETD7 (Homo sapiens); experiment: Inhibition of Set7/9 in human MCF7 cells assessed as half life of ERalpha at 43 uM by immunoblotting analysis in presence of cycloheximide (reference value: 15.6 +/- 1.2 hrs); assay type: cell-based
Procedure, shortened: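 MCF7 cells treated with or without 43 μM drug in the presence of 1 μg/mL cycloheximide for various times. ERα immunoblotted from RIPA lysates and band intensity quantified to derive half-life. Three independent assays.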

[6] = molecular target: T1, Histone-lysine N-methyltransferase SETD7 (Homo sapiens); experiment: Inhibition of Set7/9 in human MCF7 cells assessed as suppression of beta-estradiol-induced pS2 mRNA expression at 14 to 43 uM preincubated for 24 hrs followed by beta-estradiol addition measured after 24 hrs by RT-PCR analysis
[7] = molecular target: T1, Histone-lysine N-methyltransferase SETD7 (Homo sapiens); experiment: Inhibition of Set7/9 in human MCF7 cells assessed as reduction of ERalpha expression after 48 hrs by immunoblotting analysis; assay type: cell-based
Procedure, shortened: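 MCF7 cells (1 × 10^5 per well) treated either with a concentration series for 48 h or with 43 μM over a time course. RIPA-sonicated lysates were immunoblotted for ERα with enhanced chemiluminescence readout.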

[8] = test system: Mus musculus; experiment: Effect on body weight in Balb/c-nu/nu mouse xenografted with Fucci introduced human MCF7 cells at 20 mg/kg, ip qd administered as single dose; assay type: ADME, organism-based; settings: in vivo; procedure, shortened: as §1

SMILES: CN1CCC(=C2c3ccccc3C=Cc3ccccc32)CC1 [CYPROHEPTADINE]
- inhibition [1]: Active
- inhibition [2]: Active
- inhibition [3]: Active
- TGI [4]: Active
- T1/2 [5]: 10.3 h
- inhibition [6]: Active
- inhibition [7]: Dose-dependent effect
- Activity [8]: Non-toxic
